# Hits are enriched below; roughly 4.5% of the tested compounds scored in any of these assays.
# GPR7 antag = GPR7 receptor antagonists, primary screen, cell-based, fluorescence, single concentration. GPR7-expressing cells, fluorescence antagonist assay. inhibition, % at 4.4 µM. Neuropeptides B/W receptor type 1 (Homo sapiens), P48145. 1.1% of 290,000 active. AID 1861, 2009; in the data active = inhibition above about 16%, passing the limit was not always enough;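 note: cells stimulated with the agonist NPW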
# OX1R antag-1 = antagonists of human orexin 1 receptor (OX1R) | Orexin/Hypocretin receptor type 1 (Homo sapiens), O43613 | OX1R-expressing cells, FRET antagonist read-out | 1.8% of 330,000 active | inhibition, % at 6.6 µM; in the data active = inhibition mostly above about 38%, no sharp cut-off; inactive = mostly below about 40%
# Target sequence (O43613 whole entry, looked up): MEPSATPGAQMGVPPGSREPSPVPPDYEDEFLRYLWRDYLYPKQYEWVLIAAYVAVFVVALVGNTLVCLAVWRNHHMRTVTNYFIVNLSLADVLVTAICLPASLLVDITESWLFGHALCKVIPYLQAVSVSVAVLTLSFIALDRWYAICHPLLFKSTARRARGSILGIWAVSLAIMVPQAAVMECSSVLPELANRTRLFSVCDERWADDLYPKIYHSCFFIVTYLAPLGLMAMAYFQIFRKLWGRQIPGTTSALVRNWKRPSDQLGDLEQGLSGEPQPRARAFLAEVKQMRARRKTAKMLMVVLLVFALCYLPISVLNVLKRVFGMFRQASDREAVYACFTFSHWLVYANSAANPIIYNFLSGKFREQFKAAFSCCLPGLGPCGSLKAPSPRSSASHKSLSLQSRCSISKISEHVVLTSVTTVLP
# CHO parental Ca = ATP-evoked calcium signal inhibitors, parental CHO, primary screen, counter-screen for OX1R antagonist project, cell-based, fluorescence, Fluo-8 calcium dye | parental CHO-K1, ATP-induced calcium, Fluo-8 fluorescence | inhibition, % at 5.6 µM | 0.63% of 330,000 active | AID 463079, 2010;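 active = inhibition above that plate's mean sample inhibition plus 3 SD, cut at about 26% in these data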
#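 Measured by: calcium-sensitive Fluo-8 fluorescence / Test system: CHO parental line / Controls: ATP-challenged DMSO wells low, unchallenged DMSO wells high / Measure: % inhibition / Compound: single nominal dose of 5.6 µM per compound / Replicates: single well per compound, no replicates / Reagent: ATP as calcium-mobilizing challenge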
# TAAR1 antagonist = human TAAR1 antagonists, primary screen, Fluo-8 calcium fluorescence, CHO RD-HGA16 cells; Trace amine-associated receptor 1 (Homo sapiens), Q96RJ0; antagonist; inhibition, % at 3 µM; 1.5% of 360,000 active;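 active = inhibition above a per-plate cutoff, the mean inhibition of test compounds on that plate plus 3 SD, cut at about 49% in these data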
# Target sequence (Q96RJ0 whole entry, looked up): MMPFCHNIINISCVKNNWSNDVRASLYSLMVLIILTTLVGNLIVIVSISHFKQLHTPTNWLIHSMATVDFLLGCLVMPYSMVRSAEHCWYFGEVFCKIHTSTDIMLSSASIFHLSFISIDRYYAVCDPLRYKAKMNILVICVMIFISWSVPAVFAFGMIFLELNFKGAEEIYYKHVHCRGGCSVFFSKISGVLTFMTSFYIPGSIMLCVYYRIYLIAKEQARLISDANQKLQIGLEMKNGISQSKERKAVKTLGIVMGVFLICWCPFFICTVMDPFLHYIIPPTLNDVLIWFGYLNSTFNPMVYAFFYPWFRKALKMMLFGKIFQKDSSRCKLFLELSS
#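 Test system – hTAAR1-expressing CHO RD-HGA16 cells, Gα16-coupled · Reagent – β-PEA at EC80 concentration, post-compound challenge · Compound dosing – 3 µM, single point · Timing – 140 s kinetic read after compound, 140 s after agonist · Detection – Fluo-8 intracellular calcium dye fluorescence, real-time kinetic reads · Control set – DMSO and EC80 PEA controls · Repeats – n of 1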
# OX1R antag-2 = OX1R (HCRTR1) antagonists, primary screen, fluorescence, CHO/OX1R cells, Fluo-8 calcium, orexin A; inhibition, % at 5 µM; Orexin/Hypocretin receptor type 1 (Homo sapiens), O43613; Fluo-8 calcium fluorescence; 0.43% of 330,000 active;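 active = inhibition above its plate's threshold, mean inhibition of all tested compounds on the plate plus 3 SD, cut at about 37% in these data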
# TAAR1 ag = human TAAR1 agonists, primary screen, Fluo-8 calcium fluorescence, CHO RD-HGA16 cells; Trace amine-associated receptor 1 (Homo sapiens), Q96RJ0; vehicle wells 0%, saturating PEA agonist 100%; activation, % at 3 µM; 0.99% of 360,000 active; AID 624467, 2012;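 active = activation above the mean activation of all test compounds in the run plus 3 SD, cut at about 38% in these data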
#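 Benchmarks: low control DMSO, high control PEA (EC100); System: CHO RD-HGA16 cells carrying human TAAR1 plus Gα16; Detection: Fluo-8 fluorescence, 5 s baseline then 140 s kinetic read; Schedule: 17-24 h plating, Fluo-8 75 min 37 °C, 30 min RT; Read-out basis: % activation from peak over basal fluorescence ratio, DMSO-to-PEA scaled.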
# TAAR1 ag confirm = human TAAR1 agonists, retest of hits, confirmation, Fluo-8 calcium fluorescence, CHO RD-HGA16 cells | shares compounds with TAAR1 ag | scaled: DMSO 0%, maximal phenethylamine 100% | activation, % at 3 µM | 82% of 2,400 active;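 active = activation above a cutoff set at the run's mean compound activation plus 3 SD, cut at about 39% in these data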
# Ga16 ag counter = nonselective calcium mobilization agonists, CHO-Ga16 cells, counter-screen for hTAAR1 agonist project, cell-based, fluorescence, CHO-Ga16 parental line; shares compounds with TAAR1 ag; Fluo-8 calcium fluorescence; normalized to maximal ATP response, DMSO zero; activation, % at 3 µM; 50% of 2,400 active; AID 651787, 2012;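 active = activation above the run cutoff, the mean activation over all tested wells plus 3 SD, cut at about 12% in these data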
# TAAR1 desens = TAAR1 desensitization by agonist hits, confirmation, counter-screen for TAAR1 agonist project, cell-based, fluorescence, tachyphylaxis; CHO RD-HGA16 hTAAR1, Fluo-8 calcium, beta-PEA response inhibition; shares compounds with TAAR1 ag; inhibition, % at 3 µM; 46% of 2,400 active; AID 651951, 2012;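 active = inhibition above the run cutoff, the mean inhibition of all test compounds plus 3 SD, cut at about 49% in these data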;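 note: beta-PEA stimulus applied at its EC80; loss of beta-PEA calcium signal after compound pretreatment read as receptor desensitization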
# Ga16 antag count = inhibition of ATP-evoked calcium response in CHO-Ga16 cells, counter-screen for TAAR1 agonist project, cell-based, fluorescence; shares compounds with TAAR1 ag; CHO-Ga16 ATP-induced calcium, Fluo-8 fluorescence; inhibition, % at 3 µM; 39% of 2,400 active; AID 651952, 2012;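 active = inhibition above the plate's mean compound inhibition plus 3 SD, computed per plate, cut at about 22% in these data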
# Hits are given with their value; 0 = inactive; - = not tested or not shown.
SMILES,GPR7 antag,OX1R antag-1,CHO parental Ca,TAAR1 antagonist,OX1R antag-2,TAAR1 ag,TAAR1 ag confirm,Ga16 ag counter,TAAR1 desens,Ga16 antag count
CN1C(C(=O)NCCc2cccs2)CC2Cn3c(nc4cc(Cl)c(Cl)cc43)C21 (stereo not drawn),-,0,0,0,0,69,83,0,0,0
COc1cccc(CNC(=O)CCNC(=O)C2CCN(S(=O)(=O)c3ccccc3)CC2)c1,0,0,0,0,0,0,-,-,-,-
COc1ccc(NC(=O)Cc2ccc(Cl)cc2Cl)cn1,0,0,0,0,0,56,0,0,0,0
O=C(COC(=O)c1ccc2ccccc2n1)NC1CCCCC1,-,0,0,0,0,0,-,-,-,-
O=C1NC[C@@H](CCCCN2C[C@H](Cc3ccc(O)cc3)N(Cc3ccccc3)C(=O)C2=O)N(Cc2ccccc2)C1=O,-,-,-,0,-,0,-,-,-,-
Cc1ccc(-n2nnc3c(=O)n(Cc4cc(C)ccc4C)cnc32)cc1,0,0,0,94.9,0,43.1,70.8,35.0,86.8,52.6
COc1ccccc1NC(=O)Nc1ccc(Cl)c(S(=O)(=O)Nc2ccccc2OC)c1,0,0,0,0,0,0,-,-,-,-
CC(C)c1ccc(-c2c(NCCc3ccccc3)c(=O)c2=O)cc1,0,0,0,0,0,49,0,0,0,0
O=C(O)CCc1ccc(-c2cccs2)n1CCc1ccccc1,0,0,0,0,0,62,83,0,73,0
O=c1[nH]ncc(N/N=C\c2ccc(O)cc2O)c1Cl,0,0,0,0,0,73,80,0,67,0
Cc1ccc(Cn2c(C)c(C(=O)NCc3cccs3)sc2=O)cc1,-,-,-,0,-,0,-,-,-,-
O=C(CC(O)(CC(=O)OCc1ccccc1)C(=O)OCc1ccccc1)OCc1ccccc1,-,-,-,0,-,0,-,-,-,-
NCc1c(O)ccc2ccccc12,0,0,0,-,0,-,-,0,-,0
CC(=O)n1cc(N(C(=O)CCl)c2ccccc2)c2ccccc21,0,0,0,0,0,0,-,-,-,-
CCCS(=O)(=O)NC(=O)C1(C)CCCN(C(=O)c2cc(OC)c(OC)c(OC)c2)C1 (stereo not drawn),-,-,-,0,-,0,-,-,-,-
COc1cccc(C(c2sc3ncnn3c2O)N2CCc3ccccc3C2)c1 (stereo not drawn),0,0,0,0,0,73,82,0,0,0
Oc1cccc(Nc2c3ccccc3nc3ccccc23)c1,0,0,0,0,0,0,-,-,-,-
O=C(Cc1ccccc1)N/N=C/c1ccc([N+](=O)[O-])s1,0,0,0,0,0,0,-,-,-,-
O=C1CCC/C=C/C[C@@H](CC(=O)N(CCO)Cc2ccccc2)C(=O)NC[C@@H](c2ccccc2)O1,-,0,0,0,0,0,-,-,-,-
COc1ccc(N(CC(=O)N2CCc3ccccc3C2)S(C)(=O)=O)cc1OC,0,0,0,0,0,51,0,0,0,0
CCCCCCCCCCCCC/C=C/[C@@H](O)[C@@H](N)CO,-,0,0,0,0,39,83,65,0,23
O=Cc1[nH]c2ccccc2c1N(C(=O)CCl)c1ccc([N+](=O)[O-])cc1,0,0,0,52,0,56,70,44,73,53
Cc1cc(=O)[nH]c(SCC(=O)N2CCc3ccccc3C2)n1,0,0,0,56,0,77,77,0,0,0
O=C(NCCc1ccccc1)C(=O)NCC1OCCN1S(=O)(=O)c1ccc([N+](=O)[O-])cc1 (stereo not drawn),0,0,0,0,0,47,73,0,0,0
COc1cc(CN2CCc3ccccc3C2)ccc1O,0,0,0,-,0,-,-,0,-,0
SMILES,GPR7 antag,OX1R antag-1,CHO parental Ca,TAAR1 antagonist,OX1R antag-2,TAAR1 ag,TAAR1 ag confirm,Ga16 ag counter,TAAR1 desens,Ga16 antag count
COc1ccc2ccccc2c1CNC(C)c1ccccc1 (stereo not drawn),0,0,0,0,0,0,-,-,-,-
CCOc1cccc(N)c1,-,0,0,-,0,-,-,-,-,-
NC(=O)c1nn(CC(=O)Nc2cccc(S(=O)(=O)N3CCCC3)c2)c(=O)c2ccccc12,-,0,0,0,0,0,-,-,-,-
CCCOC(c1ccccc1)(c1ccc(C(F)(F)F)cc1)C(Oc1nc(C)cc(C)n1)C(=O)O (stereo not drawn),0,0,0,0,0,0,-,-,-,-
O=C(Nc1cccnc1)OCc1ccccc1,0,0,0,0,0,0,-,-,-,-
CCOC(=O)c1c(C)[nH]c(C(=O)COC(=O)COc2ccccc2C=O)c1C,0,0,0,0,0,0,-,-,-,-
Cc1cc(=O)[nH]c2nc3ccccc3n12,-,-,-,0,-,0,-,-,-,-
Cc1ccc2nc(-c3ccncc3)cc(-c3ccccc3)c2c1,0,0,0,0,0,0,-,-,-,-
CCc1cc2c(=O)c(-c3cnn(-c4ccccc4)c3)c(C(F)(F)F)oc2c(CN(C)C)c1O,0,0,0,0,0,0,-,-,-,-
COC(=O)c1c(C)[nH]c(C(=O)COc2ccc3ccc(=O)oc3c2)c1C,-,0,0,51,0,59,0,14,50,31
O=C(CCCCC(=O)NCCc1ccccc1)NCCc1ccccc1,0,0,0,0,0,0,-,-,-,-
O=C(NCCc1ccco1)C(=O)NCC1OCCCN1S(=O)(=O)c1ccccc1 (stereo not drawn),0,0,0,0,0,66,0,0,0,0

# High-throughput results as filed in PubChem BioAssay.
